These results are taken from PMC8592089 (SLAS discovery : advancing life sciences R & D, 2020).

By IC50 is commonly meant the point on the concentration scale where inhibition reaches its midpoint. Usually Kd stands for the constant that tells how readily two partners part at equilibrium.

Data set [1] has as its target MSUT2. As to the kind of experiment: Fluorescence polarization orthogonal assay, FAM-poly. The format is binding. Put shortly:
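GST-MSUT2 zinc finger (E. coli BL21(DE3), glutathione-purified) at 125 nM was mixed with 10 nM FAM-poly(A) RNA in PBS, and compound was added. Incubation was 20 min at room temperature, protected from light. Read at ex 485/20, em 528/20; buffer-only background was subtracted and polarization calculated as (F∥−F⊥)/(F∥+F⊥). A parallel run included DTT. N=3 without DTT, N=2 with DTT.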

Data set [2] addresses T1, PABPN1 (Homo sapiens, UniProt Q86U42).
T1 sequence (Q86U42 1-306): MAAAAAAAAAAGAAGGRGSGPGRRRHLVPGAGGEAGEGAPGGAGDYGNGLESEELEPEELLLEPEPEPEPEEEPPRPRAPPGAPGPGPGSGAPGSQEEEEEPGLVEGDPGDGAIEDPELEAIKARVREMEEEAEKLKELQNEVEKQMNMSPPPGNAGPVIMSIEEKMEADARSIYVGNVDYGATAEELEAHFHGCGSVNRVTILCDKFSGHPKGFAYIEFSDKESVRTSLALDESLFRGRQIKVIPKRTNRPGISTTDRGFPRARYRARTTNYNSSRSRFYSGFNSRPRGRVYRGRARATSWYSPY
As to the kind of experiment: AlphaScreen specificity counterscreen against PABPN1. Conditions: AlphaScreen IC50 MSUT2 compared with PABPN1, in words. The format is binding. Put shortly: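 GST-tagged PABPN1 and MSUT2 zinc-finger construct were expressed in E. coli BL21(DE3) and purified on glutathione-sepharose. AlphaScreen was run in AlphaLISA universal buffer plus 100 mM NaCl with donor beads (10 μg/mL), 250 nM biotinylated poly(A) RNA and 250 nM GST-MSUT2. Compound was pin-added, incubated 30 min at RT in the dark, then acceptor beads were added for 60 min. IC50 was from a four-parameter fit, N=3.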
In general terms: In Alpha technology, singlet oxygen from a donor bead excites a nearby acceptor bead.

In data set [3] the test system is HEK-293 cells. As to the kind of experiment: Cytotoxicity screen, CellTiter-Glo cell viability. The format is cell-based, human. To be noted: HEK cell model, in words. A general note: ATP-based viability assays read luminescence as a measure of living cells.
The target in data set [4] is MSUT2. To be noted: read-out: Kd of MSUT2 for poly(A); cited from earlier work.
The target in data set [5] is T2, MSUT2 ZF (zinc finger domain) (UniProt Q6PJT7 595-719).
T2 sequence: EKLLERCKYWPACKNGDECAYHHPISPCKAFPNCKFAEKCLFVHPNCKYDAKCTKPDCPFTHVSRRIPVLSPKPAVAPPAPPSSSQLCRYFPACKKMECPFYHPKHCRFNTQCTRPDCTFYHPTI
The data set is described as follows: competition.

The target in data set [6] is T3, PABPN1 (UniProt Q86U42 1-306).
T3 sequence: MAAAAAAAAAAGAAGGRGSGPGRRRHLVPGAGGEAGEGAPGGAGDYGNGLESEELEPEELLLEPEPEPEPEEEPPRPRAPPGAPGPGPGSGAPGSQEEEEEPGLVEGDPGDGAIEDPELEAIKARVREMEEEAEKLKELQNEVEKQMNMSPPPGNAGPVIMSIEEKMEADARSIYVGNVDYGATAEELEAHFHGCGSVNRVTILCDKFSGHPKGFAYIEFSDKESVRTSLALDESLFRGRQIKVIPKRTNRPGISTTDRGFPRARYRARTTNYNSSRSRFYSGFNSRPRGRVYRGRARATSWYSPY
The data set is described as follows: competition.

Where [7] appears, read: read-out: IC50 (FP = FP assay), without DTT, 125 nM MSUT2, 10 nM FAM-RNA.
Where [8] appears, read: read-out: IC50 (FP+DTT = FP in the presence of reducing agent DTT), with DTT.

“Also recorded” adds a separate entry of the source. Read-outs that look alike come from different tables or passages of the source.

Turning to `O=C1C(Cl)=C(Cl)C(=O)c2c(O)ccc(O)c21` [2,3-Dichloro-5,8-dihydroxynapthoquinone, 2,3-dichloro-5,8-dihydroxynapthoquinone], the IC50 amounted to 1.32 µM in data set [1] (setting [7]) and 1.56 µM in data set [1] (setting [8]). In addition, in data set [2], the “Specificity for MSUT2 versus PABPN1” value is on record as “low specificity for MSUT2”.
As for `O=C(O)C1=CC(=C(c2ccc(O)c(C(=O)O)c2)c2ccc(O)c(C(=O)O)c2)C=CC1=O` [Aurin tricarboxylic acid, aurin tricarboxylic acid], the IC50 in data set [1] (setting [7]) turned out to be 7.11 µM; in data set [1] (setting [8]) it was 7.19 µM. In data set [3], the “Effect on cell viability (toxicity)” value is “relatively high toxicity at high concentrations”. In data set [2], the “Specificity for MSUT2 versus PABPN1” value is “nonspecifically inhibited MSUT2”.
On the same counts, the results for `O=S(=O)(O)c1cc(N=C=S)ccc1C=Cc1ccc(N=C=S)cc1S(=O)(=O)O` [DIDS, 4,4′-diisothiocyanostilbene-2,2′-sulfonic acid] are 6.32 µM, 6.02 µM, “relatively nontoxic at all doses tested” and “low specificity for MSUT2; also recorded: twofold reduction in potency against PABPN1”.
Take `O=c1c2ccccc2[se]n1-c1ccccc1` [ebselen]: the “Inhibitory effect in FP assay in the presence of DTT” value in data set [1] (with reducing agent DTT) was “abolished the inhibitory effect”.
poly(A): the Kd in data set [4] was 60 ± 15 nM.
Take AAAAAAAAAAAAAAA (ssRNA) [unlabeled poly(A) 15-mer]: the figures for the half-inhibitory concentration (IC50) in data set [5] and in data set [6] were 198 nM and 803 nM, respectively.
